Assay results reported in BindingDB's records for doi:10.1016/j.bmc.2013.02.060 (National Institute On Drug Abuse and The National Institute …, 2013).

Each compound was assayed against Delta-type opioid receptor (Homo sapiens, UniProt P41143) (assay: Displacement of [3H]DADLE from human recombinant delta opioid receptor expressed in CHO cell membranes after 2 hrs by liquid scintillation counting analysis).
Summary of the method: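 Human DOR stably expressed in CHO cells; washed membranes (~30 µg protein/tube) incubated with ~2 nM [3H]DADLE and 10 drug concentrations in 50 mM Tris-HCl pH 7.4 with protease inhibitors, 2 h at 25 °C. Levallorphan defined nonspecific binding.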

Delta-type opioid receptor, sequence (P41143 whole entry): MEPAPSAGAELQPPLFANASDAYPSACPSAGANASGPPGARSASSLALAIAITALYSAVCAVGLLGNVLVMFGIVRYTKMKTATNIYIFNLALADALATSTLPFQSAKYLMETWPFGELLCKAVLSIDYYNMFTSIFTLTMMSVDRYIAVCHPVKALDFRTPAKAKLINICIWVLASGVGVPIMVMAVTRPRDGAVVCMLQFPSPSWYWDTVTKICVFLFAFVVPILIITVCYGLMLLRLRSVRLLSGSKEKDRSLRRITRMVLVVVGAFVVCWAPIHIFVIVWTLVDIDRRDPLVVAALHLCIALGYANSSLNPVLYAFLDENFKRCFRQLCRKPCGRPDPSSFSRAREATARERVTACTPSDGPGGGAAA

Row | SMILES | Ki [nM]
1 | Oc1ccc2c(c1)[C@]1(CCc3ccccc3)CCN(CCc3ccccc3)C[C@@H]1O2 | 39
2 | CN1CC[C@@]2(CCc3ccc(F)cc3)c3cc(O)ccc3O[C@H]2C1 | 128
3 | CN1CC[C@@]2(C)c3cc(O)ccc3O[C@H]2C1 | > 10000
4 | CN1CC[C@@]2(CCCCCc3ccccc3)c3cc(O)ccc3O[C@H]2C1 | 75
5 | Oc1ccc2c(c1)[C@]1(CCc3ccccc3)CCN(CCc3cccc(C(F)(F)F)c3)C[C@@H]1O2 | 63
6 | Oc1ccc2c(c1)[C@]1(CCc3ccccc3)CCN(CCc3ccccc3C(F)(F)F)C[C@@H]1O2 | 136
7 | Oc1ccc2c(c1)[C@]1(CCc3ccccc3)CCN(CC3CC3)C[C@@H]1O2 | 24
8 | Oc1ccc2c(c1)[C@]1(CCc3ccccc3)CCN(CCCc3ccccc3)C[C@@H]1O2 | 111
9 | CCCC[C@@]12CCN(C)C[C@@H]1Oc1ccc(O)cc12 | 207
10 | Oc1ccc2c(c1)[C@]1(CCc3ccccc3)CCN(CCc3ccc(C(F)(F)F)cc3)C[C@@H]1O2 | 26
11 | Oc1ccc2c(c1)[C@]1(CCc3ccccc3)CCN(CCc3ccc(F)cc3)C[C@@H]1O2 | 34
12 | Oc1ccc2c(c1)[C@]1(CCc3ccccc3)CCN(CCc3ccccc3F)C[C@@H]1O2 | 26
13 | CN1CC[C@@]2(CCc3ccccc3F)c3cc(O)ccc3O[C@H]2C1 | 52
